In ChEMBL document CHEMBL1156071, “Novel L-xylose derivatives as selective sodium-dependent glucose cotransporter 2 (SGLT2) inhibitors for the treatment of type 2 diabetes” (J Med Chem, 2009):
Blank lines part the entries; values can stand above or below the compound they belong to. Activity calls are given as the source filed them. The rule behind the calls is not given here.

Assays:
[1] = target: T1, Sodium/glucose cotransporter 2 (Mus musculus, UniProt Q923I7); test: Inhibition of mouse SGLT2-mediated [14C]alpha-methylglucopyranoside uptake by cell based assay
T1 sequence (Q923I7 whole entry): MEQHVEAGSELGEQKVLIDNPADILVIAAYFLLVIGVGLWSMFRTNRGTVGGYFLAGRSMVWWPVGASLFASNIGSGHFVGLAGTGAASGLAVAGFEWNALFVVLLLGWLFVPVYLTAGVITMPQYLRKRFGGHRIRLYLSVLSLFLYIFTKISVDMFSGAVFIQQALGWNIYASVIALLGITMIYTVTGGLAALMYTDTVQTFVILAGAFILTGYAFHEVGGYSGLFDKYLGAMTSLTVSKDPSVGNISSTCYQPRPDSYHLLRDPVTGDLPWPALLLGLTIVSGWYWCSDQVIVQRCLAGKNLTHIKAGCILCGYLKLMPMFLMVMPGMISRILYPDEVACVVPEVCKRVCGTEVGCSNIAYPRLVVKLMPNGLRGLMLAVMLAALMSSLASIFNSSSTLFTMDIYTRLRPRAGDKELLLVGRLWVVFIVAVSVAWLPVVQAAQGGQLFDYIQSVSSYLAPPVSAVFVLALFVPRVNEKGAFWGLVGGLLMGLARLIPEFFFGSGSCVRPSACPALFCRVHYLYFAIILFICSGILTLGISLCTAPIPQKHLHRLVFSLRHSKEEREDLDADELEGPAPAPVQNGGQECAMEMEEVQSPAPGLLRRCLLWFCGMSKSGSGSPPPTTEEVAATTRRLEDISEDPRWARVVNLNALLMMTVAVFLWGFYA

[2] = target: T2, Sodium/glucose cotransporter 2 (Homo sapiens, UniProt P31639); test: Inhibition of human SGLT2 expressed in HEK293 cells assessed as inhibition of [14C]alpha-methylglucopyranoside uptake; type: cell-based
T2 sequence (P31639 whole entry): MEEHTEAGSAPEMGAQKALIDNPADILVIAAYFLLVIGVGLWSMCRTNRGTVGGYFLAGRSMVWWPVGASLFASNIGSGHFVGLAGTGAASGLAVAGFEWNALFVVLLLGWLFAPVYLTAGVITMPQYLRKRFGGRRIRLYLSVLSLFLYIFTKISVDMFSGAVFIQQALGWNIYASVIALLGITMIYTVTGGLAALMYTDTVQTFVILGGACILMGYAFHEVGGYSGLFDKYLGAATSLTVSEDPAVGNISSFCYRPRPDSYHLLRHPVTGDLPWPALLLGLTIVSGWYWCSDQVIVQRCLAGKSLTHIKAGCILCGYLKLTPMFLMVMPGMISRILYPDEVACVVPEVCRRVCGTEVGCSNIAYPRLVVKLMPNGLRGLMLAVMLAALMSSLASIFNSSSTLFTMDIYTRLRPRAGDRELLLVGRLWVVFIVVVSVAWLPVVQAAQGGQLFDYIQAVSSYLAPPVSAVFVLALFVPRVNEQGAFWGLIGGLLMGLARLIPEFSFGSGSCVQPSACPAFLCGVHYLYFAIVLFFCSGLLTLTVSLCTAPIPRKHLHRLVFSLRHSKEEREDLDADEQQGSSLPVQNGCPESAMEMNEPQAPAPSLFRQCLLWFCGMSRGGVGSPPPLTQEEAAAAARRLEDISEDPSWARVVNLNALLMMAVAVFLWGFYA
How it was run: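 Cells stably expressing human SGLT2 were used to measure sodium-coupled uptake of [14C]α-methylglucopyranoside, a metabolically stable SGLT-specific glucose analogue. Uptake was measured across increasing compound concentrations, and IC50 was derived from the inhibition of uptake.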

[3] = tested on: Mus musculus; test: Half life in mouse at 10 mg/kg, po; type: ADME, organism-based; set-up: dose 10 mg/kg, route oral; settings: in vivo
[4] = (§1) Tmax in mouse at 10 mg/kg, po; type: ADME, organism-based; set-up: dose 10 mg/kg, route oral; settings: in vivo
[5] = (§2) Cmax in mouse at 10 mg/kg, po; type: ADME, organism-based; set-up: dose 10 mg/kg, route oral; settings: in vivo
[6] = (§3) AUC(last) in mouse at 10 mg/kg, po; type: ADME, organism-based, Plasma; set-up: time 0 - last, dose 10 mg/kg, route oral; settings: plasma
[7] = (§4) AUC (0 to infinity) in mouse at 10 mg/kg, po; type: ADME, organism-based, Plasma; set-up: time infinity, dose 10 mg/kg, route oral; settings: plasma
[8] = (§5) Apparent volume of distribution with respect to the bioavailability in mouse at 10 mg/kg, po; type: ADME, organism-based; settings: in vivo, read-out: Vc/F
[9] = Apparent oral clearance in mouse at 10 mg/kg, po; type: ADME, organism-based; set-up: dose 10 mg/kg, route oral; settings: in vivo
[10] = (§6) Mean resident time in mouse at 10 mg/kg, po; type: ADME, organism-based; set-up: dose 10 mg/kg, route oral; settings: in vivo
[11] = tested on: Mus musculus; test: Oral bioavailability in mouse at 10 mg/kg; type: ADME, organism-based; settings: in vivo
[12] = (§7) Half life in mouse at 1 mg/kg, iv; type: ADME, organism-based; set-up: dose 1 mg/kg, route intravenous; settings: in vivo
[13] = (§8) Tmax in mouse at 1 mg/kg, iv; type: ADME, organism-based; set-up: dose 1 mg/kg, route intravenous; settings: in vivo
[14] = (§9) AUC (0 to infinity) in mouse at 1 mg/kg, iv; type: ADME, organism-based, Plasma; set-up: dose 1 mg/kg, route intravenous, time infinity; settings: plasma
[15] = tested on: Mus musculus; test: Apparent volume of distribution with respect to the bioavailability in mouse at 1 mg/kg, iv; type: ADME, organism-based; settings: in vivo
[16] = Clearance in mouse at 1 mg/kg, iv; type: ADME, organism-based; set-up: dose 1 mg/kg, route intravenous; settings: in vivo
[17] = (§10) Mean resident time in mouse at 1 mg/kg, iv; type: ADME, organism-based; set-up: dose 1 mg/kg, route intravenous; settings: in vivo
[18] = (§11) Volume of distribution at steady state in mouse at 1 mg/kg, iv; type: ADME, organism-based; set-up: dose 1 mg/kg, route intravenous; settings: in vivo, read-out: Vdss
[19] = tested on: Mus musculus; test: Induction of glucosuria in high fat diet induced obese albino C57 mouse at 10 to 100 mg/kg, po administered as single administration measured after 17 hrs by glucose excretion assay; type: functional, organism-based
How it was run: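 Adult C57 diet-induced obese mice were given one oral gavage dose spanning 10 to 100 mg/kg. Urinary glucose excretion was measured over the first 17 h after dosing, n = 6 per group, with a vehicle-treated group included.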

[20] = tested on: Mus musculus; test: as §1; type: ADME, organism-based; set-up: dose 10 mg/kg, route oral; settings: in vivo
[21] = tested on: Mus musculus; test: as §2; type: ADME, organism-based; set-up: dose 10 mg/kg, route oral; settings: in vivo
[22] = tested on: Mus musculus; test: as §3; type: ADME, organism-based, Plasma; set-up: time 0 - last, dose 10 mg/kg, route oral; settings: in vivo
[23] = tested on: Mus musculus; test: as §4; type: ADME, organism-based, Plasma; set-up: time infinity, dose 10 mg/kg, route oral; settings: in vivo
[24] = tested on: Mus musculus; test: as §5; type: ADME, organism-based; settings: in vivo
[25] = tested on: Mus musculus; test: as §6; type: ADME, organism-based; set-up: dose 10 mg/kg, route oral; settings: in vivo
[26] = tested on: Mus musculus; test: as §7; type: ADME, organism-based; set-up: dose 1 mg/kg, route intravenous; settings: in vivo
[27] = tested on: Mus musculus; test: as §8; type: ADME, organism-based; set-up: dose 1 mg/kg, route intravenous; settings: in vivo
[28] = tested on: Mus musculus; test: as §9; type: ADME, organism-based, Plasma; set-up: dose 1 mg/kg, route intravenous, time infinity; settings: in vivo
[29] = tested on: Mus musculus; test: as §10; type: ADME, organism-based; set-up: dose 1 mg/kg, route intravenous; settings: in vivo
[30] = tested on: Mus musculus; test: as §11; type: ADME, organism-based; set-up: dose 1 mg/kg, route intravenous; settings: in vivo
[31] = tested on: Mus musculus; test: Induction of glucosuria in high fat diet induced obese albino C57 mouse at 75 mg/kg, po administered as single administration measured after 24 hrs by glucose excretion assay; type: functional, organism-based; set-up: dose 75 mg/kg
How it was run: (§12)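 DIO mice received one dose, either by oral gavage or as a dietary admixture. Urinary glucose excretion was then followed past 24 h, n = 6.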

[32] = tested on: Mus musculus; test: Induction of glucosuria in high fat diet induced obese albino C57 mouse at 30 mg/kg, po administered as single administration measured after 24 hrs by glucose excretion assay; type: functional, organism-based; set-up: dose 30 mg/kg; how it was run: as §12
[33] = tested on: Mus musculus; test: Induction of glucosuria in high fat diet induced obese albino C57 mouse at 75 mg/kg administered through diet measured after 24 hrs by glucose excretion assay; type: functional, organism-based; set-up: dose 75 mg/kg; how it was run: as §12
[34] = tested on: Mus musculus; test: Induction of glucosuria in high fat diet induced obese albino C57 mouse at 26 mg/kg administered daily through diet for 4 consecutive days by glucose excretion assay; type: functional, organism-based; set-up: dose 26 mg/kg
How it was run: (§13)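 DIO mice received the compound as a dietary admixture for 4 consecutive days. Average daily intakes were 8, 26, 77 and 259 mg/kg. Urinary glucose excretion was measured each day, n = 6.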

[35] = tested on: Mus musculus; test: Induction of glucosuria in high fat diet induced obese albino C57 mouse at 77 mg/kg administered daily through diet for 4 consecutive days by glucose excretion assay; type: functional, organism-based; set-up: dose 77 mg/kg; how it was run: as §13
[36] = tested on: Mus musculus; test: Induction of glucosuria in high fat diet induced obese albino C57 mouse at 259 mg/kg administered daily through diet for 4 consecutive days by glucose excretion assay; type: functional, organism-based; set-up: dose 259 mg/kg; how it was run: as §13

SMILES: CCOc1ccc(Cc2cc([C@@H]3OC(OC)[C@@H](O)[C@H](O)[C@H]3O)ccc2Cl)cc1 (mixture of isomers; 7a) [listing 1 of 2 here]
IC50 [1]: 7.1 nM | IC50 [2]: 25 nM | t1/2 [3]: 2.76 h | Tmax [4]: 22.8 min | Cmax [5]: 4.38 µM | AUC(0-t) [6]: 8.19 µM·h | AUC(0-inf) [7]: 11.7 µM·h | Vd/F [8]: 8.48 L/kg | CL/F [9]: 35.4 mL/min/kg | MRT [10]: 4.6 h | F [11]: 61.2% | half-life [12]: 64.2 min | Tmax [13]: 22.8 min | AUC(0-inf) [14]: 1.91 µM·h | Vc/F [15]: 1.91 L/kg | clearance [16]: 22.5 mL/min/kg | MRT [17]: 1.62 h | Vd [18]: 1.98 L/kg

SMILES: CCOc1ccc(Cc2cc([C@@H]3OC(OC)[C@@H](O)[C@H](O)[C@H]3O)ccc2Cl)cc1 (mixture of isomers; 7a) [listing 2 of 2 here]
Activity [19]: Dose-dependent effect

SMILES: CCOc1ccc(Cc2cc([C@@H]3OC(OC)[C@@H](O)[C@H](O)[C@H]3O)ccc2Cl)cc1 (mixture of isomers; 7c) [listing 2 of 2 here]
Activity [31]: Active | Activity [19]: Dose-dependent effect | Activity [32]: Active | Activity [33]: Active | Activity [34]: Active | Activity [35]: Active | Activity [36]: Active

SMILES: CCOc1ccc(C(=O)c2cc([C@@H]3OC(OC)[C@@H](O)[C@H](O)[C@H]3O)ccc2Cl)cc1 (single isomer, unassigned)
IC50 [1]: 57 nM | IC50 [2]: 100 nM

SMILES: CCOc1ccc(Cc2cc([C@@H]3OC(OC(C)C)[C@@H](O)[C@H](O)[C@H]3O)ccc2Cl)cc1 (stereo in doubt; 9b)
IC50 [1]: 15 nM | IC50 [2]: 33 nM

The remaining lines, values ahead:

IC50 [1]: 280 nM | IC50 [2]: 4800 nM
SMILES: CCOc1ccc(Cc2cc([C@@H]3OC(OC)[C@@H](O)[C@H](O)[C@H]3O)ccc2Cl)cc1 (mixture of isomers; 7b)

IC50 [1]: 6.3 nM | IC50 [2]: 14 nM | t1/2 [3]: 6.96 h | Tmax [20]: 15 min | Cmax [21]: 6.49 µM | AUC [22]: 16.191 µM·h | AUC [23]: 17.458 µM·h | Vc/F [24]: 14.2 L/kg | MRT [25]: 8.44 h | F [11]: 100% | t1/2 [26]: 1.29 h | Tmax [27]: 15 min | AUC [28]: 1481 nM·h | Vc/F [15]: 3.08 L/kg | MRT [29]: 1.77 h | Vdss [30]: 2.93 L/kg
SMILES: CCOc1ccc(Cc2cc([C@@H]3OC(OC)[C@@H](O)[C@H](O)[C@H]3O)ccc2Cl)cc1 (mixture of isomers; 7c) [listing 1 of 2 here]

IC50 [1]: 7.1 nM | IC50 [2]: 25 nM
SMILES: CCOc1ccc(Cc2cc([C@@H]3OC(OC)[C@@H](O)[C@H](O)[C@H]3O)ccc2Cl)cc1 (stereo in doubt; 6a)
